Assay results from ChEMBL document CHEMBL5724801, “EUbOPEN Chemogenomics Library - Multiplex” (2024).
“And” between values parts separate entries of the source, which are not always exact repeats. Equal values may be shown once.

These molecules were tested on HEK-293T (assay: Multiplex assay against HEK293T). Settings: human, 12 h, 1 µM, compound concentration 1 uM.
Format: toxicity, cell-based
Summary of the method: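 Live cells carried four stains from seeding: Hoechst33342, BioTracker Green Microtubule Cytoskeleton Dye, MitoTracker Red and Annexin V Alexa Fluor 680. They were imaged on a CQ1 microscope at 37°C and 5% CO2 after compound addition. Using CellPathfinder machine-learning gating, cells were split into Hoechst high-intensity objects or normal cells, normal cells into healthy, pyknosed or fragmented nuclei, and pyknosed cells into mitotic or apoptotic; tubulin, mitochondrial-mass and membrane-permeability phenotypes are per cents of healthy-nucleus cells.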

Structure (SMILES)	Population Apoptotic (%)	Population Fragmented Nuclei (%)	Population Healthy Nuclei (%)	Population Hoechst High Intensity Objects (%)	Population Membrane Permeable-Phenotype (%)	Population Mitochondria Different-Phenotype (%)	Population Mitotic Cells (%)	Population Normal (%)	Population Pyknosed Nuclei (%)	Population Tubulin-Different-Phenotype (%)
COc1ccc2c(c1OCc1ccccc1)C[C@@H](C(=O)O)N(C(=O)C(c1ccccc1)c1ccccc1)C2 [OLODANRIGAN]	39% and 43%	6% and 7%	82% and 81%	7%	0	44% and 48%	60% and 56%	92%	11% and 10%	21% and 17%
COc1cc(N2CCN(C)CC2)ccc1Nc1nccc(-c2cn(C)c3cnccc23)n1	10.14% and 10.53%	3.23% and 1.83%		0%	0		89.86% and 89.47%	100%	31.8% and 87.16%	
CCCCC[C@H](O)/C=C/[C@H]1[C@H](O)CC(=O)[C@@H]1CCCCCCC(=O)O [ALPROSTADIL]	35% and 50%	7% and 6%	79% and 80%	7% and 6%	0	42% and 55%	64% and 49%	92% and 93%	13%	28% and 18%
Cl.N=C(N)NC(=O)Cc1c(Cl)cccc1Cl [GUANFACINE HYDROCHLORIDE]	29% and 47%	3% and 5%	84% and 76%	7% and 12%	0	46% and 67%	70% and 52%	92% and 87%	11% and 17%	31%

Same assay, conditions: human, 12 h, 1 µM, compound concentration 1 uM

Structure (SMILES)	Total Cell Count
COc1ccc2c(c1OCc1ccccc1)C[C@@H](C(=O)O)N(C(=O)C(c1ccccc1)c1ccccc1)C2 [OLODANRIGAN]	419 and 409
CCCCC[C@H](O)/C=C/[C@H]1[C@H](O)CC(=O)[C@@H]1CCCCCCC(=O)O [ALPROSTADIL]	471 and 392
Cl.N=C(N)NC(=O)Cc1c(Cl)cccc1Cl [GUANFACINE HYDROCHLORIDE]	384 and 289

Same assay, conditions: human, 12 h, 10 µM, compound concentration 10 uM

Structure (SMILES)	Population Apoptotic (%)	Population Fragmented Nuclei (%)	Population Healthy Nuclei (%)	Population Hoechst High Intensity Objects (%)	Population Membrane Permeable-Phenotype (%)	Population Mitochondria Different-Phenotype (%)	Population Mitotic Cells (%)	Population Normal (%)	Population Pyknosed Nuclei (%)	Population Tubulin-Different-Phenotype (%)
COc1ccc2c(c1OCc1ccccc1)C[C@@H](C(=O)O)N(C(=O)C(c1ccccc1)c1ccccc1)C2 [OLODANRIGAN]	45% and 44%	6% and 4%	81% and 83%	6% and 3%	0%	42% and 58%	54% and 55%	93% and 96%	12%	35% and 27%
COc1cc(N2CCN(C)CC2)ccc1Nc1nccc(-c2cn(C)c3cnccc23)n1	19.35% and 16.13%	1.59% and 4.51%		0%	0.4% and 2.94%		80.65% and 83.87%	100%		
CCCCC[C@H](O)/C=C/[C@H]1[C@H](O)CC(=O)[C@@H]1CCCCCCC(=O)O [ALPROSTADIL]	33%	7%	78% and 75%	6% and 9%	1% and 0%	48% and 64%	66%	93% and 90%	14% and 17%	33% and 30%
Cl.N=C(N)NC(=O)Cc1c(Cl)cccc1Cl [GUANFACINE HYDROCHLORIDE]	52% and 34%	12% and 8%	67% and 77%	7% and 10%	0%	61% and 69%	47% and 65%	92% and 89%	20% and 14%	43% and 38%

Same assay, conditions: human, 12 h, 10 µM, compound concentration 10 uM

Structure (SMILES)	Total Cell Count
COc1ccc2c(c1OCc1ccccc1)C[C@@H](C(=O)O)N(C(=O)C(c1ccccc1)c1ccccc1)C2 [OLODANRIGAN]	389 and 368
COc1cc(N2CCN(C)CC2)ccc1Nc1nccc(-c2cn(C)c3cnccc23)n1	314 and 133
CCCCC[C@H](O)/C=C/[C@H]1[C@H](O)CC(=O)[C@@H]1CCCCCCC(=O)O [ALPROSTADIL]	318 and 309
Cl.N=C(N)NC(=O)Cc1c(Cl)cccc1Cl [GUANFACINE HYDROCHLORIDE]	296 and 365

Same assay, conditions: human, 24 h, 1 µM, compound concentration 1 uM

Structure (SMILES)	Population Apoptotic (%)	Population Fragmented Nuclei (%)	Population Healthy Nuclei (%)	Population Hoechst High Intensity Objects (%)	Population Membrane Permeable-Phenotype (%)	Population Mitochondria Different-Phenotype (%)	Population Mitotic Cells (%)	Population Normal (%)	Population Pyknosed Nuclei (%)	Population Tubulin-Different-Phenotype (%)
COc1ccc2c(c1OCc1ccccc1)C[C@@H](C(=O)O)N(C(=O)C(c1ccccc1)c1ccccc1)C2 [OLODANRIGAN]	46% and 19%	11% and 10%	78% and 81%	3% and 6%	0% and 1%	24% and 30%	53% and 80%	96% and 93%	10% and 8%	15% and 14%
COc1cc(N2CCN(C)CC2)ccc1Nc1nccc(-c2cn(C)c3cnccc23)n1	19.27% and 15.66%	1.54% and 3.91%	81.64% and 31.25%	0%	1.13% and 2.5%	11.15% and 10%	80.73% and 84.34%	100%		12.1% and 5%
CCCCC[C@H](O)/C=C/[C@H]1[C@H](O)CC(=O)[C@@H]1CCCCCCC(=O)O [ALPROSTADIL]	35% and 34%	9% and 6%	79% and 85%	3% and 4%	1% and 0%	22% and 35%	64% and 65%	96% and 95%	10% and 8%	15% and 14%
Cl.N=C(N)NC(=O)Cc1c(Cl)cccc1Cl [GUANFACINE HYDROCHLORIDE]	36% and 50%	8% and 4%	80% and 83%	4% and 10%	0%	27% and 42%	63% and 50%	95% and 89%	11%	21% and 19%

Same assay, conditions: human, 24 h, 1 µM, compound concentration 1 uM

Structure (SMILES)	Total Cell Count
COc1ccc2c(c1OCc1ccccc1)C[C@@H](C(=O)O)N(C(=O)C(c1ccccc1)c1ccccc1)C2 [OLODANRIGAN]	614 and 521
CCCCC[C@H](O)/C=C/[C@H]1[C@H](O)CC(=O)[C@@H]1CCCCCCC(=O)O [ALPROSTADIL]	605 and 526
Cl.N=C(N)NC(=O)Cc1c(Cl)cccc1Cl [GUANFACINE HYDROCHLORIDE]	493 and 344

Same assay, conditions: human, 24 h, 10 µM, compound concentration 10 uM

Structure (SMILES)	Population Apoptotic (%)	Population Fragmented Nuclei (%)	Population Healthy Nuclei (%)	Population Hoechst High Intensity Objects (%)	Population Membrane Permeable-Phenotype (%)	Population Mitochondria Different-Phenotype (%)	Population Mitotic Cells (%)	Population Normal (%)	Population Pyknosed Nuclei (%)	Population Tubulin-Different-Phenotype (%)
COc1ccc2c(c1OCc1ccccc1)C[C@@H](C(=O)O)N(C(=O)C(c1ccccc1)c1ccccc1)C2 [OLODANRIGAN]	40% and 43%	7% and 10%	78% and 79%	6%	0%	34% and 57%	59% and 56%	93%	13% and 9%	32% and 28%
COc1cc(N2CCN(C)CC2)ccc1Nc1nccc(-c2cn(C)c3cnccc23)n1	27.27% and 28.81%	2.49% and 1.67%	87.23% and 49.17%	0%	1.07% and 6.78%	7.5% and 3.39%	72.73% and 71.19%	100%		26.07% and 10.17%
CCCCC[C@H](O)/C=C/[C@H]1[C@H](O)CC(=O)[C@@H]1CCCCCCC(=O)O [ALPROSTADIL]	32% and 36%	11% and 7%	76% and 79%	2% and 8%	0%	26% and 50%	67% and 63%	97% and 91%	12%	23% and 22%
Cl.N=C(N)NC(=O)Cc1c(Cl)cccc1Cl [GUANFACINE HYDROCHLORIDE]	46% and 36%	11% and 6%	75% and 83%	7% and 9%	0%	48% and 50%	53% and 63%	92% and 90%	12% and 10%	39% and 27%

Same assay, conditions: human, 24 h, 10 µM, compound concentration 10 uM

Structure (SMILES)	Total Cell Count
COc1ccc2c(c1OCc1ccccc1)C[C@@H](C(=O)O)N(C(=O)C(c1ccccc1)c1ccccc1)C2 [OLODANRIGAN]	456 and 414
COc1cc(N2CCN(C)CC2)ccc1Nc1nccc(-c2cn(C)c3cnccc23)n1	321 and 120
CCCCC[C@H](O)/C=C/[C@H]1[C@H](O)CC(=O)[C@@H]1CCCCCCC(=O)O [ALPROSTADIL]	439 and 345
Cl.N=C(N)NC(=O)Cc1c(Cl)cccc1Cl [GUANFACINE HYDROCHLORIDE]	343 and 454

Same assay, conditions: human, 48 h, 1 µM, compound concentration 1 uM

Structure (SMILES)	Population Apoptotic (%)	Population Fragmented Nuclei (%)	Population Healthy Nuclei (%)	Population Hoechst High Intensity Objects (%)	Population Membrane Permeable-Phenotype (%)	Population Mitochondria Different-Phenotype (%)	Population Mitotic Cells (%)	Population Normal (%)	Population Pyknosed Nuclei (%)	Population Tubulin-Different-Phenotype (%)
COc1ccc2c(c1OCc1ccccc1)C[C@@H](C(=O)O)N(C(=O)C(c1ccccc1)c1ccccc1)C2 [OLODANRIGAN]	26% and 22%	13% and 15%	80% and 79%	2%	0%	15% and 18%	73% and 77%	97%	5%	11% and 10%
COc1cc(N2CCN(C)CC2)ccc1Nc1nccc(-c2cn(C)c3cnccc23)n1	7.58% and 13.11%	2.6% and 3.77%	85.55% and 57.86%	0.09% and 0.62%	3.57% and 0%	18.99% and 33.7%	92.42% and 86.89%	99.91% and 99.38%		
CCCCC[C@H](O)/C=C/[C@H]1[C@H](O)CC(=O)[C@@H]1CCCCCCC(=O)O [ALPROSTADIL]	32% and 13%	13% and 16%	79% and 77%	2% and 3%	2% and 0%	12% and 21%	67% and 86%	97% and 96%	7% and 6%	11% and 12%
Cl.N=C(N)NC(=O)Cc1c(Cl)cccc1Cl [GUANFACINE HYDROCHLORIDE]	15% and 34%	15% and 10%	78% and 79%	2% and 7%	1% and 0%	22% and 32%	84% and 65%	97% and 92%	6% and 9%	21% and 14%

Same assay, conditions: human, 48 h, 1 µM, compound concentration 1 uM

Structure (SMILES)	Total Cell Count
COc1ccc2c(c1OCc1ccccc1)C[C@@H](C(=O)O)N(C(=O)C(c1ccccc1)c1ccccc1)C2 [OLODANRIGAN]	1083 and 818
CCCCC[C@H](O)/C=C/[C@H]1[C@H](O)CC(=O)[C@@H]1CCCCCCC(=O)O [ALPROSTADIL]	1005 and 714
Cl.N=C(N)NC(=O)Cc1c(Cl)cccc1Cl [GUANFACINE HYDROCHLORIDE]	680 and 560

Same assay, conditions: human, 48 h, 10 µM, compound concentration 10 uM

Structure (SMILES)	Population Apoptotic (%)	Population Fragmented Nuclei (%)	Population Healthy Nuclei (%)	Population Hoechst High Intensity Objects (%)	Population Membrane Permeable-Phenotype (%)	Population Mitochondria Different-Phenotype (%)	Population Mitotic Cells (%)	Population Normal (%)	Population Pyknosed Nuclei (%)	Population Tubulin-Different-Phenotype (%)
COc1ccc2c(c1OCc1ccccc1)C[C@@H](C(=O)O)N(C(=O)C(c1ccccc1)c1ccccc1)C2 [OLODANRIGAN]	32% and 39%	12%	78% and 80%	5% and 6%	0%	22% and 32%	67% and 60%	94% and 93%	8% and 7%	15% and 18%
COc1cc(N2CCN(C)CC2)ccc1Nc1nccc(-c2cn(C)c3cnccc23)n1	20% and 25%	4.38% and 4.51%	87.29% and 74.44%	0%	2.86% and 0%	21.24% and 29.29%	80% and 75%	100%	8.33% and 21.05%	
CCCCC[C@H](O)/C=C/[C@H]1[C@H](O)CC(=O)[C@@H]1CCCCCCC(=O)O [ALPROSTADIL]	25% and 20%	15% and 14%	76% and 79%	2%	1% and 0%	17% and 30%	75% and 80%	97%	7% and 6%	15% and 14%
Cl.N=C(N)NC(=O)Cc1c(Cl)cccc1Cl [GUANFACINE HYDROCHLORIDE]	47% and 50%	17% and 12%	73% and 80%	6% and 10%	0%	31% and 33%	52% and 50%	93% and 89%	9% and 6%	14% and 20%

Same assay, conditions: human, 48 h, 10 µM, compound concentration 10 uM

Structure (SMILES)	Total Cell Count
COc1ccc2c(c1OCc1ccccc1)C[C@@H](C(=O)O)N(C(=O)C(c1ccccc1)c1ccccc1)C2 [OLODANRIGAN]	659 and 534
CCCCC[C@H](O)/C=C/[C@H]1[C@H](O)CC(=O)[C@@H]1CCCCCCC(=O)O [ALPROSTADIL]	685 and 537
Cl.N=C(N)NC(=O)Cc1c(Cl)cccc1Cl [GUANFACINE HYDROCHLORIDE]	421 and 612
